According to ChEMBL document CHEMBL1139832, “Selective angiotensin II AT(2) receptor agonists devoid of the imidazole ring system” (Bioorg Med Chem, 2007):
The source made the active and inactive calls. The calls are words filed in the database; no cut-off is given here.

Experiments:
[1] = target: T1, Type-1 angiotensin II receptor A (Rattus norvegicus, UniProt P25095); assay: Displacement of [125I]Ang 2 from AT1 receptor in rat liver membranes; assay type: cell membranes, Membrane
T1 sequence (P25095 whole entry): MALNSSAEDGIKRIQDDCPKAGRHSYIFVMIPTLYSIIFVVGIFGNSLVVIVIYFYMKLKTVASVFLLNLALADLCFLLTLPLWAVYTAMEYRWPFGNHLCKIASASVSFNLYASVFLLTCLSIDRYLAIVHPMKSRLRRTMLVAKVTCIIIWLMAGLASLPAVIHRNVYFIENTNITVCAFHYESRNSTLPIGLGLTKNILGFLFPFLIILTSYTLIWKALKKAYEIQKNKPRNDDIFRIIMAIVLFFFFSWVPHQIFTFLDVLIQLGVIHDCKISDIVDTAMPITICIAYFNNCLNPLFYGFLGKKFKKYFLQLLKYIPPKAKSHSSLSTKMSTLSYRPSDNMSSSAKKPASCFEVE
Outline: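 Rat liver membranes (5 mg original tissue) incubated with [125I]Ang II (0.03 nM) and varying test compound in 50 mM Tris–HCl pH 7.4, 100 mM NaCl, 10 mM MgCl2, 1 mM EDTA, 0.025% bacitracin, 0.2% BSA; 25 °C for 2 h. Filtered onto polyethylamine-soaked GF/B filters, gamma counting. Nonspecific binding with 1 µM Ang II; triplicate.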

[2] = Displacement of [125I]Ang 2 from AT2 receptor in pig uterus membranes; assay type: cell membranes, Sus scrofa, Membrane
Outline: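 Porcine uterine myometrial membranes (10 mg original tissue), with 1 µM losartan to block AT1, incubated with [125I]Ang II (0.03 nM) and varying test compound in Tris–HCl pH 7.4 buffer with NaCl, MgCl2, EDTA, bacitracin and BSA; 25 °C, 1.5 h. Filtered, gamma counted. Nonspecific binding with 1 µM Ang II. Ki via Cheng–Prusoff (Kd 0.73 nM), one-site fit; triplicate.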

[3] = tested on: NG108-15; assay: Induction of neurite outgrowth in NG108-15 cells at 1 nM after 3 days; assay type: functional, cell-based
Outline: (§1)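 NG108-15 neuroblastoma×glioma cells (AT2 only; DMEM, 10% FBS, HAT) plated at 3.6·10⁴ cells/35 mm dish, then treated daily for 3 days, alone or with PD 123,319 added 30 min beforehand. Examined by phase-contrast microscopy.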

[4] = tested on: NG108-15; assay: Induction of neurite outgrowth in NG108-15 cells at 0.1 uM after 3 days; assay type: functional, cell-based; outline: as §1

Ki [1] [nM] | Ki [2] [nM] | Compound | Activity [3] | Activity [4]
> 10000 | 126 | CCCCOC(=O)NS(=O)(=O)c1sc(CC(C)C)cc1-c1ccc(CN(CC)C(C)=O)cc1 |  | 
> 10000 | 367 | CCCCOC(=O)NS(=O)(=O)c1sc(CC(C)C)cc1-c1ccc(CC(=O)N(C)CCCC)cc1 |  | 
> 10000 | 185 | CCCCOC(=O)NS(=O)(=O)c1sc(CC(C)C)cc1-c1ccc(CC(=O)N(Cc2ccccc2)Cc2ccccc2)cc1 |  | 
> 10000 | 32 | CCCCOC(=O)NS(=O)(=O)c1sc(CC(C)C)cc1-c1ccc(CN(C)S(C)(=O)=O)cc1 |  | 
> 10000 | 51 | CCCCOC(=O)NS(=O)(=O)c1sc(CC(C)C)cc1-c1ccc(CC(N)=O)cc1 |  | 
> 10000 | 84 | CCCCOC(=O)NS(=O)(=O)c1sc(CC(C)C)cc1-c1ccc(CN(Cc2ccccc2)C(=O)CCCC)cc1 |  | 
> 10000 | 8.8 | CCCCOC(=O)NS(=O)(=O)c1sc(CC(C)C)cc1-c1ccc(CN(C)C(C)=O)cc1 | Active | 
> 10000 | 138 | CCCCOC(=O)NS(=O)(=O)c1sc(CC(C)C)cc1-c1ccc(CN(CC)C(=O)c2cccs2)cc1 |  | 
> 10000 | 9.1 | CCCCOC(=O)NS(=O)(=O)c1sc(CC(C)C)cc1-c1ccc(CN(C)C(C)=O)o1 | Active | 
> 10000 | 60 | CCCCOC(=O)NS(=O)(=O)c1sc(CC(C)C)cc1-c1ccc(CN(C(C)=O)c2ccc(C)cc2)cc1 |  | 
> 10000 | 12 | CCCCOC(=O)NS(=O)(=O)c1sc(CC(C)C)cc1-c1ccc(CN(C)C(=O)CCCC)cc1 |  | 
> 10000 | 200 | CCCCOC(=O)NS(=O)(=O)c1sc(CC(C)C)cc1-c1ccc(CN(Cc2ccccc2)C(C)=O)cc1 |  | 
> 10000 | 404 | CCCCOC(=O)NS(=O)(=O)c1sc(CC(C)C)cc1-c1ccc(CN(Cc2cccnc2)C(=O)c2ccccc2)cc1 |  | 
> 10000 | > 10000 | CCCCOC(=O)NS(=O)(=O)c1sc(CC(C)C)cc1-c1ccc(CN(C)C)cc1 |  | 
> 10000 | 158 | CCCCCCNC(=O)Cc1ccc(-c2cc(CC(C)C)sc2S(=O)(=O)NC(=O)OCCCC)cc1 |  | 
> 10000 | 80 | CCCCOC(=O)NS(=O)(=O)c1sc(CC(C)C)cc1-c1ccc(CC(=O)NC)cc1 |  | 

Ki [1] [nM] | Ki [2] [nM] | Compound | Activity [3] | Activity [4]
> 10000 | 133 | CCCCOC(=O)NS(=O)(=O)c1sc(CC(C)C)cc1-c1ccc(CC(=O)N2CCSC2)cc1 |  | 
> 10000 | > 10000 | CCCCOC(=O)NS(=O)(=O)c1sc(CC(C)C)cc1-c1csc(CN(C)C(C)=O)c1 |  | 
> 10000 | 219 | CCCCOC(=O)NS(=O)(=O)c1sc(CC(C)C)cc1-c1ccc(CC(=O)N(c2ccccc2)c2ccccc2)cc1 |  | 
> 10000 | 7 | CCCCOC(=O)NS(=O)(=O)c1sc(CC(C)C)cc1-c1ccc(CC(=O)N(C)C)cc1 |  | Active
> 10000 | > 10000 | CCCCOC(=O)NS(=O)(=O)c1sc(CC(C)C)cc1-c1ccc(CN(C)CC#N)cc1 |  | 
> 10000 | 221 | CCCCOC(=O)NS(=O)(=O)c1sc(CC(C)C)cc1-c1ccc(CC(=O)NCc2ccccc2)cc1 |  | 
> 10000 | 322 | CCCCOC(=O)NS(=O)(=O)c1sc(CC(C)C)cc1-c1ccc(CC(=O)N(CC)Cc2ccccc2)cc1 |  | 
> 10000 | > 10000 | CCCCOC(=O)NS(=O)(=O)c1sc(CC(C)C)cc1-c1ccc(CN(C)C(C)=O)cn1 |  | 
> 10000 | 124 | CCCCOC(=O)NS(=O)(=O)c1sc(CC(C)C)cc1-c1ccc(CC(=O)N2CCOCC2)cc1 |  | 
> 10000 | 59 | CCCCOC(=O)NS(=O)(=O)c1sc(CC(C)C)cc1-c1ccc(CN(Cc2cccnc2)C(C)=O)cc1 |  | 
> 10000 | 2.8 | CCCCOC(=O)NS(=O)(=O)c1sc(CC(C)C)cc1-c1ccc(CN(C)OC)cc1 | Active | 
> 10000 | 9.7 | CCCCOC(=O)NS(=O)(=O)c1sc(CC(C)C)cc1-c1ccc(CN(C)C(=O)OCC)cc1 |  | 
> 10000 | 58 | CCCCOC(=O)NS(=O)(=O)c1sc(CC(C)C)cc1-c1ccc(CC(=O)Nc2ccc(C)cc2)cc1 |  | 
> 10000 | 5.8 | CCCCOC(=O)NS(=O)(=O)c1sc(CC(C)C)cc1-c1ccc(CNC(C)=O)cc1 |  | 
> 10000 | 3.1 | CCCCOC(=O)NS(=O)(=O)c1sc(CC(C)C)cc1-c1ccc(CN(C)C=O)cc1 |  | 
> 10000 | 46 | CCCCOC(=O)NS(=O)(=O)c1sc(CC(C)C)cc1-c1ccc(CN(C(=O)c2ccccc2)c2ccc(C)cc2)cc1 |  | 
